From ChEMBL document CHEMBL2417419, “Synthesis and quantitative structure-activity relationship of imidazotetrazine prodrugs with activity independent of O6-methylguanine-DNA-methyltransferase, DNA mismatch repair, and p53” (J Med Chem, 2013)
Calls of active or inactive are those of the source. The calls are words filed in the database; no cut-off is given here.

system: A2780; test: Ratio of IC50 for human A2780 cells to IC50 for human A2780 cells in presence of MGMT inactivator PaTrin2; type: functional; conditions: not given

SMILES | Ratio IC50
COc1ccc(N(CCn2nnc3c(C(N)=O)ncn3c2=O)CCn2nnc3c(C(N)=O)ncn3c2=O)cc1 | 0.5
CC(C)(C)OC(=O)N(CCn1nnc2c(C(N)=O)ncn2c1=O)c1ccc(Cl)cc1 | 1.1
NC(=O)c1ncn2c(=O)n(CCN(CCn3nnc4c(C(N)=O)ncn4c3=O)c3ccc(F)cc3)nnc12 | 0.5
Cc1ccc(N(C)CCn2nnc3c(C(N)=O)ncn3c2=O)cc1[N+](=O)[O-] | 1.1
COc1ccc(N(C)CCn2nnc3c(C(N)=O)ncn3c2=O)c([N+](=O)[O-])c1 | 1.1
NC(=O)c1ncn2c(=O)n(CCN(CCn3nnc4c(C(N)=O)ncn4c3=O)c3ccc(Cl)cc3)nnc12 | 0.5
CN(CCn1nnc2c(C(N)=O)ncn2c1=O)c1ccccc1 | 1.1
Cc1ccc(N(C)CCn2nnc3c(C(N)=O)ncn3c2=O)cc1 | 1.1

system: A2058; test: Chemosensitization of human A2058 cells after 5 days by MTT assay; type: functional, cell-based; conditions: A2058, 120 h, in the assay text read “Cyquant assay” for “MTT assay”

SMILES | IC50 [µM]
COc1ccc(N(CCn2nnc3c(C(N)=O)ncn3c2=O)CCn2nnc3c(C(N)=O)ncn3c2=O)cc1 | 2.5
NC(=O)c1ncn2c(=O)n(CCN(CCn3nnc4c(C(N)=O)ncn4c3=O)c3ccc(F)cc3)nnc12 | 5.5

system: A2780/CP70; test: Chemosensitization of MMR-deficient human A2780/CP70 cells after 5 days by MTT assay; type: functional, cell-based; conditions: not given

SMILES | Activity
COc1ccc(N(CCn2nnc3c(C(N)=O)ncn3c2=O)CCn2nnc3c(C(N)=O)ncn3c2=O)cc1 | Active
CC(C)(C)OC(=O)N(CCn1nnc2c(C(N)=O)ncn2c1=O)c1ccc(Cl)cc1 | Active
NC(=O)c1ncn2c(=O)n(CCN(CCn3nnc4c(C(N)=O)ncn4c3=O)c3ccc(F)cc3)nnc12 | Active
Cc1ccc(N(C)CCn2nnc3c(C(N)=O)ncn3c2=O)cc1[N+](=O)[O-] | Active
COc1ccc(N(C)CCn2nnc3c(C(N)=O)ncn3c2=O)c([N+](=O)[O-])c1 | Active
NC(=O)c1ncn2c(=O)n(CCN(CCn3nnc4c(C(N)=O)ncn4c3=O)c3ccc(Cl)cc3)nnc12 | Active
CN(CCn1nnc2c(C(N)=O)ncn2c1=O)c1ccccc1 | Active
Cc1ccc(N(C)CCn2nnc3c(C(N)=O)ncn3c2=O)cc1 | Active

system: SNB-19; test: Chemosensitization of human SNB19 cells expressing MGMT after 5 days by MTT assay; type: functional, cell-based; conditions: SNB-19, 120 h, in the assay text read “Cyquant assay” for “MTT assay”

SMILES | IC50 [µM]
COc1ccc(N(CCn2nnc3c(C(N)=O)ncn3c2=O)CCn2nnc3c(C(N)=O)ncn3c2=O)cc1 | 7
NC(=O)c1ncn2c(=O)n(CCN(CCn3nnc4c(C(N)=O)ncn4c3=O)c3ccc(F)cc3)nnc12 | 12

system: A2058; test: Ratio of temozolomide IC50 to compound IC50 for human A2058 cells; type: functional; conditions: not given

SMILES | Ratio IC50
COc1ccc(N(CCn2nnc3c(C(N)=O)ncn3c2=O)CCn2nnc3c(C(N)=O)ncn3c2=O)cc1 | 10
NC(=O)c1ncn2c(=O)n(CCN(CCn3nnc4c(C(N)=O)ncn4c3=O)c3ccc(F)cc3)nnc12 | 10

system: HCT-116; test: Chemosensitization of human HCT116 cells expressing p53 after 5 days by MTT assay; type: functional, cell-based; conditions: HCT-116, 120 h
Summary of the method: (§1)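 Cells were seeded at 1×10^3 per well and incubated overnight (37 °C, 5% CO2) to attach, then given fresh medium with compound at 0 (control) to 250 µM. Compounds were dissolved in DMSO, final DMSO <0.1% v/v, with no PaTrin2. MTT survival was measured after 5 days at 37 °C. Isogenic HCT116 p53+/+ and p53−/− pair used.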

SMILES | IC50 [µM]
COc1ccc(N(CCn2nnc3c(C(N)=O)ncn3c2=O)CCn2nnc3c(C(N)=O)ncn3c2=O)cc1 | 7.6
NC(=O)c1ncn2c(=O)n(CCN(CCn3nnc4c(C(N)=O)ncn4c3=O)c3ccc(F)cc3)nnc12 | 28

system: A2780; test: Chemosensitization of human A2780 cells after 5 days by MTT assay; type: functional, cell-based; conditions: A2780, 120 h

SMILES | IC50 [µM]
COc1ccc(N(CCn2nnc3c(C(N)=O)ncn3c2=O)CCn2nnc3c(C(N)=O)ncn3c2=O)cc1 | 1
CC(C)(C)OC(=O)N(CCn1nnc2c(C(N)=O)ncn2c1=O)c1ccc(Cl)cc1 | 22
NC(=O)c1ncn2c(=O)n(CCN(CCn3nnc4c(C(N)=O)ncn4c3=O)c3ccc(F)cc3)nnc12 | 1
Cc1ccc(N(C)CCn2nnc3c(C(N)=O)ncn3c2=O)cc1[N+](=O)[O-] | 22
COc1ccc(N(C)CCn2nnc3c(C(N)=O)ncn3c2=O)c([N+](=O)[O-])c1 | 22
NC(=O)c1ncn2c(=O)n(CCN(CCn3nnc4c(C(N)=O)ncn4c3=O)c3ccc(Cl)cc3)nnc12 | 1
CN(CCn1nnc2c(C(N)=O)ncn2c1=O)c1ccccc1 | 22
Cc1ccc(N(C)CCn2nnc3c(C(N)=O)ncn3c2=O)cc1 | 22

system: HCT-116; test: Chemosensitization of p53-deficient human HCT116 cells after 5 days by MTT assay; type: functional, cell-based; conditions: HCT-116, 120 h; summary of the method: as §1

SMILES | IC50 [µM]
COc1ccc(N(CCn2nnc3c(C(N)=O)ncn3c2=O)CCn2nnc3c(C(N)=O)ncn3c2=O)cc1 | 9.9
NC(=O)c1ncn2c(=O)n(CCN(CCn3nnc4c(C(N)=O)ncn4c3=O)c3ccc(F)cc3)nnc12 | 17

system: A2780; test: Ratio of IC50 for MMR-deficient human A2780/CP70 cells to IC50 for human A2780 cells in presence of MGMT inactivator PaTrin2; type: functional; conditions: not given

SMILES | Ratio IC50
COc1ccc(N(CCn2nnc3c(C(N)=O)ncn3c2=O)CCn2nnc3c(C(N)=O)ncn3c2=O)cc1 | 5
CC(C)(C)OC(=O)N(CCn1nnc2c(C(N)=O)ncn2c1=O)c1ccc(Cl)cc1 | 2.8
NC(=O)c1ncn2c(=O)n(CCN(CCn3nnc4c(C(N)=O)ncn4c3=O)c3ccc(F)cc3)nnc12 | 5
Cc1ccc(N(C)CCn2nnc3c(C(N)=O)ncn3c2=O)cc1[N+](=O)[O-] | 2.8
COc1ccc(N(C)CCn2nnc3c(C(N)=O)ncn3c2=O)c([N+](=O)[O-])c1 | 2.8
NC(=O)c1ncn2c(=O)n(CCN(CCn3nnc4c(C(N)=O)ncn4c3=O)c3ccc(Cl)cc3)nnc12 | 5
CN(CCn1nnc2c(C(N)=O)ncn2c1=O)c1ccccc1 | 2.8
Cc1ccc(N(C)CCn2nnc3c(C(N)=O)ncn3c2=O)cc1 | 2.8

system: SNB-19; test: Chemosensitization of MGMT-deficient human SNB19 cells after 5 days by MTT assay; type: functional, cell-based; conditions: SNB-19, 120 h, in the assay text read “Cyquant assay” for “MTT assay”

SMILES | IC50 [µM]
COc1ccc(N(CCn2nnc3c(C(N)=O)ncn3c2=O)CCn2nnc3c(C(N)=O)ncn3c2=O)cc1 | 6.6
NC(=O)c1ncn2c(=O)n(CCN(CCn3nnc4c(C(N)=O)ncn4c3=O)c3ccc(F)cc3)nnc12 | 11

system: HCT-116; test: Ratio of IC50 for human HCT116 cells expressing p53 to IC50 for p53-deficient human HCT116 cells; type: functional; conditions: not given

SMILES | Ratio IC50
COc1ccc(N(CCn2nnc3c(C(N)=O)ncn3c2=O)CCn2nnc3c(C(N)=O)ncn3c2=O)cc1 | 0.8
NC(=O)c1ncn2c(=O)n(CCN(CCn3nnc4c(C(N)=O)ncn4c3=O)c3ccc(F)cc3)nnc12 | 1.6

system: A2780/CP70; test: Chemoseinsitizatioin of MMR-deficieint humain A2780/CP70 cells after 5 days by MTT assay in preseince of MGMT iinactivator PaTriin2; type: functional, cell-based; conditions: Homo sapiens
Summary of the method: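 Cells plated at 1×10^3 per well and left overnight at 37 °C in 5% CO2 to adhere. Medium was then replaced with fresh medium holding compound (0 controls to 250 µM; DMSO stock, final DMSO <0.1% v/v) plus 10 µM PaTrin2 to inactivate MGMT. Survival was read by MTT after 5 days at 37 °C.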

SMILES | Activity
COc1ccc(N(CCn2nnc3c(C(N)=O)ncn3c2=O)CCn2nnc3c(C(N)=O)ncn3c2=O)cc1 | Active
CC(C)(C)OC(=O)N(CCn1nnc2c(C(N)=O)ncn2c1=O)c1ccc(Cl)cc1 | Active
NC(=O)c1ncn2c(=O)n(CCN(CCn3nnc4c(C(N)=O)ncn4c3=O)c3ccc(F)cc3)nnc12 | Active
Cc1ccc(N(C)CCn2nnc3c(C(N)=O)ncn3c2=O)cc1[N+](=O)[O-] | Active
COc1ccc(N(C)CCn2nnc3c(C(N)=O)ncn3c2=O)c([N+](=O)[O-])c1 | Active
NC(=O)c1ncn2c(=O)n(CCN(CCn3nnc4c(C(N)=O)ncn4c3=O)c3ccc(Cl)cc3)nnc12 | Active
CN(CCn1nnc2c(C(N)=O)ncn2c1=O)c1ccccc1 | Active
Cc1ccc(N(C)CCn2nnc3c(C(N)=O)ncn3c2=O)cc1 | Active
